Screening results: PubChem BioAssay, several laboratories
C2C12 statin – suppressors of simvastatin-induced myotoxicity in C2C12 myotubes; hit rate 0.78% among 330,000; ATP luminescence, 48 h; scaled: DMSO 0, geranylgeraniol control 100; rescue of ATP level, % at 7.49 µM; AID 602340;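 active = mean ATP rescue above about 67%, or every replicate alone reaching that limit, limit read from the data, passing the limit was not always enough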;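 note: myotubes were challenged with 10 µM simvastatin during compound exposure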
SUMO Mot1 rescue – inhibitors of SUMOylation pathway: yeast Mot1-301 growth rescue | S. cerevisiae Mot1-301 growth rescue, ATP luminescence, 38.5C; percent above DMSO median, 100 means doubled | growth rescue, % at 18.8 µM | hit rate 1% among 320,000 | AID 2716;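 active = every valid replicate shows activation above 250% relative to neutral control wells; inactive = the rest, any valid replicate at or below 250%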;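 note: OY570 slx delta 5 strain wells were the positive control but not used for scaling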
Cneo AK release – Cryptococcus neoformans lysis via adenylate kinase release. C. neoformans lysis, adenylate kinase release luminescence, 4 h; normalised: neutral wells 0, clomiphene wells 100. lysis activity, % at 15 µM. hit rate 0.2% among 360,000;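 active = mean lysis activity across replicates of at least 80%, whatever share of replicates individually reach that level; inactive = mean lysis activity below 80%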
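Material: C. neoformans cells; Schedule: 4 h static compound exposure, 37 °C, read 1 h post-reagent; Measured by: adenylate kinase release luminescence; Read-out: signal increase indicating cell lysis; Controls: Clomiphene as positive lysis control.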
Efflux pump mplx – antifungal efflux pump inhibition, Nile Red retention. hit rate 0.44% among 330,000. inhibition, % at 10 µM. S. cerevisiae Candida pump triplex;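 active = plate passing quality check with inhibition over a set limit, or well fluorescence over plate mean plus 4 SD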;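 note: Nile Red retained in pooled yeast measured as flow cytometry median fluorescence; 0% = buffer negative control and 100% = Enniatin B positive control; higher means more Nile Red kept so more efflux inhibition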
Numbers without * were called inactive; / = not tested or not shown. A selection: hits, their analogues and other compounds. The true share with any hit is near 1.8%.

SMILES	C2C12 statin	SUMO Mot1 rescue	Cneo AK release	Efflux pump mplx
O=C(COc1coc(CN2CCN(c3ccc(F)cc3)CC2)cc1=O)NC1CCCCC1	5.2	/	0.5	/
C[C@@H]1CCCCO[C@@H](CN(C)S(=O)(=O)c2ccc(F)cc2)[C@@H](C)CN([C@@H](C)CO)C(=O)c2cc(NS(=O)(=O)c3ccc(F)cc3)ccc2O1	/	/	104.1*	/
CO[C@@H]1CN(C)C(=O)c2cc(NS(=O)(=O)c3cccc(C)c3)ccc2OC[C@@H](C)NC[C@H]1C	5.6	/	103.9*	/
CCc1ccc(C(=O)NNc2ccc(F)cc2F)cc1	3.2	339.2*	-5.3	0.2
O=C(COc1ccccc1F)Nc1nnc(-c2ccncc2)s1	/	14.2	1.5	-0.3
CCCCCOC(=O)Cn1c(N2CCCCCC2)nc2c1c(=O)[nH]c(=O)n2C	-0.2	26.5	-8.9	0.0
O=C(NCc1ccco1)c1ccc2c(=O)n(CC3CCCO3)c(=S)[nH]c2c1 (stereo not given)	91.1*	-8.6	0.0	-0.3
COc1ccccc1-c1cc(C(F)(F)F)nc(S(=O)(=O)CCCC(=O)O)n1	19.6	4.5	-0.8	0.1
CCOC(=O)c1sc(NC(=S)NC(=O)c2ccco2)nc1C	4.6	-3.4	-0.9	0.2
COc1cccc2cc(C(=O)N3CCN(C45CC6CC(CC(C6)C4)C5)CC3)c(=O)oc12	/	-1.8	1.4	0.0
C[C@H](CO)N1C[C@H](C)[C@@H](CN(C)C(=O)NC2CCCCC2)OCCCC[C@H](C)Oc2ccc(NC(=O)C3CCCCC3)cc2C1=O	16.9	/	-0.8	/
C[C@H](CO)N1C[C@H](C)[C@H](CN(C)C(=O)c2cccnc2)Oc2ncc(-c3ccc(F)cc3)cc2C1=O	15.1	/	-3.3	/
CCN(CC)C(=O)Cn1cc(S(=O)(=O)CC(=O)Nc2cccc(NC(C)=O)c2)c2ccccc21	5.0	/	0.0	/
Cc1ccccc1OCCC(=O)Nc1ccccc1C(=O)N1CCCCC1	-4.5	8.6	-0.7	0.0
O=C(CCCCCn1c(=O)[nH]c2ccccc2c1=O)N1CCN(Cc2ccc3c(c2)OCO3)CC1	-34.0	-10.4	-0.7	0.0
NC(=O)C1CCN(Cc2nc3cc(Cl)ccc3c(=O)[nH]2)CC1	101.5*	11.3	-0.2	-0.1
NC1=NC[C@H](Cc2ccccc2)N1CC1CCCCC1	-17.7	3.0	2.3	-0.1
Cc1nnc(SCC(=O)NCc2ccccc2)n1-c1ccccc1	103.4*	382.7	3.9	0.2
COc1ccc([C@H]2CC(=O)C=C(c3ccccc3)C2)cc1OC	79.7*	0.3	-0.9	0.1
Cc1cccc(N=C2NC(=O)/C(=C/c3cccs3)S2)c1	2.1	21.4	-6.2	-0.1
CCOC(=O)c1cnc2c(Cl)cccc2c1NCCN(C)C	7.0	-6.5	4.1	0.0
CCOc1cccc(C2C(C(=O)c3ccco3)=C(O)C(=O)N2c2nnc(C)s2)c1 (stereo not given)	1.8	119.7	0.6	-0.2
CCOC(=O)c1sc(Nc2ccccc2)nc1C	-9.4	-15.3	1.3	0.1
COc1ccc(NC(=O)CC(Cc2ccccc2)C(=O)O)cc1 (stereo not given)	-3.3	282.2*	0.3	-0.1
CCN(CC)CCNC(=O)C1(O)c2cc(Br)ccc2NC(=O)N1c1ccc(Cl)cc1 (stereo not given)	3.7	-4.2	0.2	-0.1
SMILES	C2C12 statin	SUMO Mot1 rescue	Cneo AK release	Efflux pump mplx
COc1ccccc1NC(=O)N[C@@H]1CC[C@H](CCn2cc(-c3ccccc3OC)nn2)O[C@H]1CO	-6.1	/	106.6*	/
Cc1nn(C(C)C(=O)NCCN2CCCC2)c(=O)c2c1sc1ccccc12 (stereo not given)	-7.4	-10.2	-1.0	0.0
C#CCOC(=O)C1C2C=CC(C2)C1C(=O)O (stereo not given)	/	-0.8	/	0.0
O=[N+]([O-])c1ccc(N/N=C/c2cccc(O)c2O)cc1	92.1*	317.4*	-2.6	0.0
c1ccc(-c2noc(CC3CCCCC3)n2)nc1	/	-3.9	/	0.0
C[C@@H]1CN([C@@H](C)CO)C(=O)c2cc(NS(=O)(=O)c3ccc(F)cc3)ccc2O[C@@H](C)CCCCO[C@H]1CN(C)S(=O)(=O)c1ccc(F)cc1	/	/	101.0*	/
Cc1ccccc1NS(=O)(=O)c1ccc2c3c(cccc13)C(=O)N2C	0.9	351.0*	-1.9	0.2
C#CC1(NC(=O)NS(=O)(=O)c2ccc(C)cc2)CCCCC1	-3.2	1.8	6.1	-0.1
CN1CCN(c2ccc(Cl)cc2NC(=O)c2ccc(S(=O)(=O)N3CCCCCC3)cc2)CC1	-20.9	-2.2	-1.6	0.2
FC(F)(F)C12CC(c3ccccc3)=NCCN1CCN2 (stereo not given)	-7.6	-6.5	2.1	-0.1
O=C(C[C@@H]1C=C[C@@H](NC(=O)Nc2ccc3c(c2)OCO3)[C@H](CO)O1)NCc1ccc(Cl)cc1	-23.2	/	18.2	/
COC(=O)c1c(C)c(OC(=O)c2c(C)cc(O)c(C=O)c2O)cc(C)c1O	6.2	-21.3	0.0	0.2
NC(=O)Nc1ccc(Nc2ccccc2)cc1	/	11.6	/	-0.1
COC(=O)c1cc(C#N)c(Oc2ccc(OC)cc2)nc1C	-4.8	-5.4	-1.2	-0.1
O=C(NCc1ccco1)c1ccccc1NS(=O)(=O)c1ccc2c(c1)OCCO2	108.6*	102.4	1.4	0.1
CC(C)Cn1c(SCC#N)nc2ccccc2c1=O	-8.3	-1.3	0.9	0.0
Cc1ccc(CSc2cc(C)[nH]c(=O)n2)cc1	7.9	23.6	0.4	-0.1
O=[N+]([O-])c1ccc(N2CCN(CCOCCO)CC2)c([N+](=O)[O-])c1	/	4.0	/	0.2
Cc1ccc(S(=O)(=O)N[C@@H]2CCCN(Cc3cccc(OCCO)c3)C2)cc1	/	/	85.5*	/
COc1ccc(C2c3ccc4ccccc4c3Oc3ncn(CCN4CCOCC4)c(=N)c32)cc1OC (stereo not given)	/	-8.7	/	-0.1
CC(C)CC#Cc1cnc2c(c1)C(=O)N([C@H](C)CO)C[C@@H](C)[C@@H](CN(C)C(=O)c1ccc3c(c1)OCO3)O2	12.5	/	88.6*	/
CC(C)Cn1c(NCCO)nc2ccccc21	93.3*	3.3	-4.3	-0.1
Cc1ccc(-c2nn(Cc3ccccc3)cc2/C=C/C(=O)O)cc1C	85.8*	-2.4	0.0	-0.1
CC1=C(C(=O)Nc2ccccc2C)C(c2ccc(C)o2)N2C(=O)CSC2=N1 (stereo not given)	78.4*	-4.0	-4.6	0.1
COc1ccc([N+](=O)[O-])cc1NC(=O)CC1SC(=Nc2cccc(C)c2C)N(/N=C/c2cccc(OC)c2OC)C1=O (stereo not given)	-8.2	104.7	-1.4	0.3
Cc1cc2c(c(=O)n1CCN(C)C)C(c1ccccc1Br)C(C#N)=C(N)O2 (stereo not given)	90.1*	-7.1	/	0.0
CCOc1ccc2nc(NC(=O)C3(C)CC3(Br)Br)sc2c1 (stereo not given)	/	4.8	-22.3	-0.1
O=C(CN1C(=O)C2CC=CCC2C1=O)Nc1ccc(S(=O)(=O)N2CCOCC2)cc1 (stereo not given)	-0.8	296.7*	-0.3	0.0
CC(C)CCN(C(=O)c1ccc(Br)cc1)c1c(N)n(Cc2ccccc2)c(=O)[nH]c1=O	12.4	-4.8	0.5	0.0
O=C(Cc1ccc(S(=O)(=O)N2CCOCC2)s1)NCCc1ccc(F)cc1	-0.3	7.3	3.0	-0.1
